MrgX1 antagonist: antagonists of human MrgX1 receptor, primary screen, HEK293 cells, Fluo-4 calcium flux; BAM8-22 antagonism; hits give low values; AID 588676, 2011; B-score at 10 µM; actives 1.3% (n = 310,000);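 active = calcium-response B-score plate-corrected more than 3 library SD below zero, starting fluorescence within 5 deviations, no agonist response on first addition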;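 note: peak minus trough fluorescence over baseline after final BAM8-22 challenge near maximal dose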
Target sequence (Q96LB2 whole entry, looked up): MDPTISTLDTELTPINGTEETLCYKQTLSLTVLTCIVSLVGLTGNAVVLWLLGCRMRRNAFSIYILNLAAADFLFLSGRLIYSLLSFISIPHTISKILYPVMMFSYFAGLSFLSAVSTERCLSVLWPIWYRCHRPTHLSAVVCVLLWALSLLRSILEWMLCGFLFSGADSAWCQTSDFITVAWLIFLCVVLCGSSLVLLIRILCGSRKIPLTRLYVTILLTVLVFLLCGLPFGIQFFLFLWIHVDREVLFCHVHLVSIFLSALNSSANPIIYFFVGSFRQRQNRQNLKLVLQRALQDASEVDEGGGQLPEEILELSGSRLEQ
MrgX1 ag: agonists of human MrgX1 receptor, primary screen, HEK293 cells, Fluo-4 calcium flux | AID 588627, 2011 | Mas-related G-protein coupled receptor member X1 (Homo sapiens), Q96LB2 | actives 0.44% (n = 310,000) | B-score at 10 µM | Fluo-4 calcium fluorescence, agonist mode; hits give high values;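 active = calcium response B-score plate-corrected fluorescence ratio at least 3 library SD, with starting fluorescence B-score inside 5 SD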
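Assay system: stable human MrgX1 HEK293 cell line. Quantity: 15,000 cells per well. Schedule: cells plated overnight, dye loaded 0.5 h 37 °C, 0.5 h room temperature. Detection: Fluo-4 NW calcium-flux fluorescence, kinetic read. Read-out basis: peak-minus-minimum fluorescence over baseline, converted to B scores. Control set: positive and negative control wells on each plate.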
RGS4 inh: RGS4 inhibitors, primary screen, cell-based, HEK293 M3R inducible RGS4, calcium flux | AID 463165, 2010 | B-score at 10 µM | actives 0.45% (n = 310,000) | Regulator of G-protein signaling 4 (Homo sapiens), P49798 | Fluo-4 calcium flux; hits give high values; triggered by carbachol at its EC20;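 active = B-score, a plate-corrected calcium signal, over three deviations above library mean, with baseline fluorescence within five deviations of library mean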;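 note: RGS4 expression induced by doxycycline in cells with stable M3 receptor; B-score is computed from the integrated fluorescence ratio over baseline after carbachol; higher B-score means a larger calcium signal and so more RGS4 inhibition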
Target sequence (P49798 whole entry, looked up): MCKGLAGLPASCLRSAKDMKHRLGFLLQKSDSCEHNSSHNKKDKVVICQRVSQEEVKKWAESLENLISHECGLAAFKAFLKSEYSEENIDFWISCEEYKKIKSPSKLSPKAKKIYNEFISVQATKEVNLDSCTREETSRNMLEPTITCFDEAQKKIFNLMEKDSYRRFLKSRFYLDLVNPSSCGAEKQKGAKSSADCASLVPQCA
RGS4 pot: RGS4 potentiators or activators, primary screen, cell-based, HEK293 M3R inducible RGS4, calcium flux; carbachol calcium flux Fluo4; hits give low values; B-score at 10 µM; actives 0.92% (n = 310,000);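 active = B-score of the integrated calcium signal more than 4 SD below the library mean, with starting fluorescence not abnormally high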;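 note: negative B-score means reduced calcium response which marks RGS4 activation or potentiation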
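Assay system: Inducible-RGS4 HEK293 cells carrying M3 receptor | Schedule: Compound preincubation 20 min at room temperature before agonist | Signal: Kinetic calcium fluorescence imaging with Fluo4-AM dye, 2 µM | Read-out basis: B score from integrated fluorescence ratio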
MrgX1 allo act: positive allosteric modulators of MrgX1, primary screen, HEK293 cells, Fluo-4 calcium flux; FDSS; hits give high values; B-score at 10 µM; actives 0.63% (n = 310,000); AID 588675, 2011;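 active = plate-corrected calcium response at least 3 library SD above typical, normal starting fluorescence, not activating the receptor alone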;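 note: compound read alongside a low EC10 to EC30 dose of BAM8-22 agonist; peak minus trough fluorescence over baseline measured at the second addition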
Numbers without * were called inactive. The list is not random: actives were taken first. Their share in the collection is about 3.5%.

NC(N)=NC(=O)c1nc(Cl)c(N2CCCCCC2)nc1N was read as MrgX1 antagonist inactive, MrgX1 ag 57.4* and MrgX1 allo act inactive.
`CCC(=O)Nc1cccc(C2=NOC3(C2)C[C@@H](C(N)=O)N(C(=O)c2ccccc2C(=O)c2ccccc2)C3)c1` (stereo partly drawn) gave MrgX1 antagonist -7.98*, MrgX1 ag inactive, RGS4 inh inactive, RGS4 pot inactive and MrgX1 allo act inactive.
Screening Cc1ccc(C2Oc3ccccc3C3=C2C(c2cccs2)n2ncnc2N3)cc1 (stereo not drawn) returned MrgX1 antagonist inactive, MrgX1 ag inactive, RGS4 inh inactive, RGS4 pot -7.28* and MrgX1 allo act inactive.
Screening O=C(Nc1cc(Sc2nc3ccccc3s2)cc([N+](=O)[O-])c1)c1cccc(F)c1F returned MrgX1 antagonist inactive, MrgX1 ag inactive, RGS4 inh inactive, RGS4 pot inactive and MrgX1 allo act inactive.
CC1CCN(C(=O)C2CCC(C)(C(=O)O)C2(C)C)CC1 (stereo not drawn) was read as MrgX1 antagonist inactive, MrgX1 ag inactive, RGS4 inh inactive, RGS4 pot inactive and MrgX1 allo act inactive.
Screening CCOc1ccc2nc(N3CCC(C(=O)N4CCN(c5ncccn5)CC4)CC3)sc2c1 returned MrgX1 antagonist -8.08*, MrgX1 ag inactive, RGS4 inh inactive, RGS4 pot inactive and MrgX1 allo act inactive.
`CCn1ccnc1CN(C)C(=O)c1cc(COc2ccccc2SC)on1` gave MrgX1 antagonist inactive, MrgX1 ag inactive, RGS4 inh inactive, RGS4 pot -7.59* and MrgX1 allo act inactive.
Screening CC1=C(C)CC(C(=O)Nc2nccs2)C(C(=O)O)C1 (stereo not drawn) returned MrgX1 antagonist inactive, MrgX1 ag inactive, RGS4 inh inactive, RGS4 pot inactive and MrgX1 allo act inactive.
For O=C1CSC(c2ccccc2[N+](=O)[O-])N1CCc1ccccc1 (stereo not drawn) the results were MrgX1 antagonist inactive, MrgX1 ag inactive, RGS4 inh inactive, RGS4 pot inactive and MrgX1 allo act inactive.
CSc1ccc(OC2CCN(Cc3ccccc3)CC2)cc1 was read as MrgX1 antagonist inactive, MrgX1 ag inactive, RGS4 inh inactive, RGS4 pot -7.86* and MrgX1 allo act inactive.
For COC(=O)c1ccc(/C(O)=C(\C#N)c2nc3ccccc3s2)cc1 the results were MrgX1 antagonist inactive, MrgX1 ag 28.1*, RGS4 inh inactive, RGS4 pot inactive and MrgX1 allo act inactive.
Screening Cc1cc(C)nc(-n2nc(C)c3c(=O)[nH]c(C(F)(F)F)nc32)n1 returned MrgX1 antagonist inactive, MrgX1 ag inactive, RGS4 inh inactive, RGS4 pot inactive and MrgX1 allo act inactive.
`CCCc1nc(SCC(=O)N2CCC(Cc3ccccc3)CC2)c2c(=O)n(C)c(=O)n(C)c2n1` gave MrgX1 antagonist inactive, MrgX1 ag inactive, RGS4 inh inactive, RGS4 pot -7.33* and MrgX1 allo act inactive.
CCOC(=O)CSc1nc(N)c(C#N)c(-c2ccc(OC)cc2)c1C#N was read as MrgX1 antagonist -5.8*, MrgX1 ag inactive, RGS4 inh inactive, RGS4 pot inactive and MrgX1 allo act inactive.
Screening S=c1[nH]nc(COc2ccccc2)n1Cc1ccccc1 returned MrgX1 antagonist inactive, MrgX1 ag inactive, RGS4 inh inactive, RGS4 pot inactive and MrgX1 allo act inactive.
For CC(CN(C)C)CN1c2ccccc2CCc2ccccc21 (stereo not drawn) the results were MrgX1 antagonist -4.88*, MrgX1 ag inactive, RGS4 inh inactive, RGS4 pot inactive and MrgX1 allo act inactive.
Screening COC(=O)Nc1c(-c2ccccc2)nc2ccc(C)cn12 returned MrgX1 antagonist inactive, MrgX1 ag inactive, RGS4 inh inactive, RGS4 pot inactive and MrgX1 allo act inactive.
For CN1CCC(OC(=O)COc2ccc(Br)cc2)CC1 the results were MrgX1 antagonist inactive, MrgX1 ag inactive, RGS4 inh inactive, RGS4 pot -7.53* and MrgX1 allo act inactive.
CCCS(=O)c1nc(C)cc(C)c1S(C)(=O)=O (stereo not drawn) was read as MrgX1 antagonist inactive, MrgX1 ag inactive, RGS4 inh inactive, RGS4 pot inactive and MrgX1 allo act inactive.
For CC(=O)N1N=C(c2cccc(NS(=O)(=O)c3ccc(C)cc3)c2)CC1c1ccco1 (stereo not drawn) the results were MrgX1 antagonist inactive, MrgX1 ag inactive, RGS4 inh inactive, RGS4 pot inactive and MrgX1 allo act inactive.
Cc1ccccc1Nc1c([N+](=O)[O-])cncc1[N+](=O)[O-] was read as MrgX1 antagonist inactive, MrgX1 ag inactive, RGS4 inh inactive, RGS4 pot inactive and MrgX1 allo act inactive.
For CCN1/C(=C/C=C/C=C/c2sc3ccccc3[n+]2CC)Sc2ccccc21 the results were MrgX1 antagonist inactive, MrgX1 ag inactive, RGS4 inh inactive, RGS4 pot inactive and MrgX1 allo act inactive.
Cc1ccc(NC(=O)N2N=C(c3ccc(F)cc3)CC2c2ccc(F)cc2)cc1 (stereo not drawn) was read as MrgX1 antagonist inactive, MrgX1 ag inactive, RGS4 inh inactive, RGS4 pot inactive and MrgX1 allo act inactive.
Screening CCN(CC)C(=O)c1cc([N+](=O)[O-])cc2c1-c1ccc([N+](=O)[O-])cc1C2=C(C#N)C#N returned MrgX1 antagonist inactive, MrgX1 ag inactive, RGS4 inh inactive, RGS4 pot inactive and MrgX1 allo act inactive.
`CCCCNc1c(-c2cccc(-c3ccc(OC)cc3)c2)nc2ccc(C)cn12` gave MrgX1 antagonist inactive, MrgX1 ag inactive, RGS4 inh inactive, RGS4 pot -7.8* and MrgX1 allo act inactive.
For CC(NC(=O)C1CSC2(C)CCC(=O)N12)c1ccccc1Cl (stereo not drawn) the results were MrgX1 antagonist inactive, MrgX1 ag inactive, RGS4 inh inactive, RGS4 pot inactive and MrgX1 allo act inactive.
CC1(C)C2CCC1(C)C1(C2)NC(=O)c2ccccc2O1 (stereo not drawn) was read as MrgX1 antagonist inactive, MrgX1 ag inactive, RGS4 inh inactive, RGS4 pot inactive and MrgX1 allo act inactive.
Screening COc1ccc(CNCCc2ccc(Cl)cc2)cc1OCc1ccccc1 returned MrgX1 antagonist -5.85*, MrgX1 ag inactive, RGS4 inh inactive, RGS4 pot inactive and MrgX1 allo act inactive.
For C/C(=N\NC(=O)c1cccc([N+](=O)[O-])c1)c1cccs1 the results were MrgX1 antagonist inactive, MrgX1 ag inactive, RGS4 inh inactive, RGS4 pot inactive and MrgX1 allo act 13.2*.

Screens (PubChem)
